# Reference: PubChem BioAssay AID652202 (Vanderbilt Specialized Chemistry Center, 2013)
# The source made the active and inactive calls. How the calls were made is not given here.
# Target: Metabotropic glutamate receptor 3 (Rattus norvegicus) (UniProt P31422)
# Test: glutamate potency shift at rat mGlu3 – cell-based, TRex293, Galpha15, Fluo4 calcium, selectivity assay for mGlu5 silent allosteric modulator project (AID 652202)
# Conditions: TRex293 rmGlu3+Galpha15, Fluo4 calcium mobilization
# How it was run: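 System: tetracycline-induced TRex293 cells expressing rat mGlu3 plus Galpha15; Also added: glutamate, 10 nM–1 mM; Incubation: Fluo4-AM loading 60 min at 37 °C, glutamate added at 80 s; Technique: calcium mobilization via Fluo4-AM fluorescence, dye at 1 µM; Evaluation: modulation of glutamate concentration-response by compound.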
# Chain of Metabotropic glutamate receptor 3 (Rattus norvegicus) (P31422 whole entry, looked up): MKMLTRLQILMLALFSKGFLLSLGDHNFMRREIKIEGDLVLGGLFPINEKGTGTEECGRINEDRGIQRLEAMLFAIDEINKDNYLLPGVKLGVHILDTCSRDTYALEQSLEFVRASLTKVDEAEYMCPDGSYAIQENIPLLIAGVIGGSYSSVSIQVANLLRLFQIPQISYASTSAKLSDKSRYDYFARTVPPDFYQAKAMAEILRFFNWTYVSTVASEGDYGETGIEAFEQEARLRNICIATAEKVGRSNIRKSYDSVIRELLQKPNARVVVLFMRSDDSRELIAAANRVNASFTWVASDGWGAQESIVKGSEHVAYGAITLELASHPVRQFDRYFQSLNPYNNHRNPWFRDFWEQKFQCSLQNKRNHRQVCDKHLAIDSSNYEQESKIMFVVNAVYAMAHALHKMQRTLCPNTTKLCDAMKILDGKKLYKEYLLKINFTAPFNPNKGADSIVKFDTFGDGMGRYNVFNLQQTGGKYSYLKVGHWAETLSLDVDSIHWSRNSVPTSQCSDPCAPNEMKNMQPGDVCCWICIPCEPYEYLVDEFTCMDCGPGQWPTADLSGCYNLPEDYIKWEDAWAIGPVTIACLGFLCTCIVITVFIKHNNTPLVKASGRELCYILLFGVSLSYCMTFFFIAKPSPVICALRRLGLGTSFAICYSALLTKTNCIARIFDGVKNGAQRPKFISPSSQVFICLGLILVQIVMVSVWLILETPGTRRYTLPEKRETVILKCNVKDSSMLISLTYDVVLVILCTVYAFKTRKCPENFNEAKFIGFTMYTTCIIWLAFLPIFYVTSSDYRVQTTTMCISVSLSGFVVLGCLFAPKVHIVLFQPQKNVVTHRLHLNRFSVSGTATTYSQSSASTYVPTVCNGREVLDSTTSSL
smiles,measurement,value
O=C(c1ccc(C#Cc2cccc(F)c2)cn1)N1CC2CC2C1 (stereo unspecified),glutamate EC50 in presence of 10 uM compound,inactive
